“Also recorded” adds a separate entry of the source. Where two headings read alike, the source gives them in different places.
Legend:
human OGG1 = human OGG1 (Homo sapiens, UniProt O15527); type: biochemical; details: for inhibition of excision of 8-OH-Gua by OGG1 / inhibition of excision of FapyAde by OGG1: inhibitor 10 μmol/L, genomic DNA, GC-MS/MS; for inhibition at 10 µM: read-out: inhibition of excision of FapyGua by OGG1
In short: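 Test compound was dissolved in DMSO and added to the reaction mixture of human OGG1 with genomic DNA carrying multiple oxidatively-induced lesions. It was screened at 10 μmol/L, then tested from 0.05 to 10 μmol/L. Excised 8-OH-Gua, FapyGua and FapyAde were quantified by isotope-dilution GC-MS/MS. Controls were no enzyme, no inhibitor, and DMSO alone. Standard deviations were given; significance was set at p < 0.05.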

OGG1 = details: read-out: IC50 OGG1, cited from earlier work
HeLa cells = details: LC-MS/MS with isotope-dilution; cited from earlier work
Pseudomonas aeruginosa = details: mice infected with Pseudomonas aeruginosa; cited from earlier work
HEK293T and HeLa cells = details: cited from earlier work
[1] = tested on: other BER enzymes / other DNA glycosylases; details: cited from earlier work
MTH1 = details: read-out: IC50 MTH1; dual inhibitor; cited from earlier work
[2] = highest concentration of 100 μmol/L

Sequence of human OGG1 (O15527 whole entry): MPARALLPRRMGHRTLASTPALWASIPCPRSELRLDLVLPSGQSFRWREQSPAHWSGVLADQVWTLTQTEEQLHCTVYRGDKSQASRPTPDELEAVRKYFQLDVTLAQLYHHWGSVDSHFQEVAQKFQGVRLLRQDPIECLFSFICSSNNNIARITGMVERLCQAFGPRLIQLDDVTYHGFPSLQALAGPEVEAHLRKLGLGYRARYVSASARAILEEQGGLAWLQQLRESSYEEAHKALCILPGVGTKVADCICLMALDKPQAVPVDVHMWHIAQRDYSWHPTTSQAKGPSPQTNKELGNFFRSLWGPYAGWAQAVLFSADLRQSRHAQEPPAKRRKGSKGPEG

Structure (SMILES)	inhibition of excision of 8-OH-Gua by OGG1 (human OGG1)	inhibition of excision of FapyAde by OGG1 (human OGG1)	inhibition at 10 µM (human OGG1)	IC50 (OGG1; fluorogenic assay of 8-OH-Gua excision)	level of 8-OH-Gua in DNA (HeLa cells)	inflammation and mortality / survival (Pseudomonas aeruginosa)	toxicity (HEK293T and HeLa cells; concentrations up to 10 μmol/L)	toxicity (HEK293T and HeLa cells; [2])	selectivity for OGG1 over other BER enzymes [1]	IC50 (OGG1; dual inhibitor)	IC50 (MTH1)
NC(=O)c1cccc(-c2ccc(S(=O)(=O)Nc3ccc4c(c3)N(C(=O)C3CC3)CCC4)cc2)c1 [SU0268, 4’-(N-(1-(cyclopropanecarbonyl)-1,2,3,4-tetrahydroquinolin-7-yl)sulfamoyl)-[1,1’-biphenyl]-3-carboxamide]	strongly inhibited	quite significant	~60%	59 nM	increase the level of 8-OH-Gua in DNA	reduced both inflammation and proinflammatory cytokines, and improved animal survival; also recorded: efficacy in reducing inflammation and mortality	little or no toxicity	moderate toxicity	selective for inhibiting OGG1 over other BER enzymes	–	–
Cc1cnc(N)nc1OCCNC(=O)c1cccc(-c2ccc(S(=O)(=O)Nc3ccc4c(c3)N(C(=O)C3CC3)CCC4)cc2)c1 [SU0383, N-(2-((2-Amino-5-methylpyrimidin-4-yl)oxy)ethyl)-4’-(N-(1-(cyclopropanecarbonyl)-1,2,3,4-tetrahydroquinolin-7-yl)sulfamoyl)-[1,1’-biphenyl]-3-carboxamide]	significant inhibition	quite significant	~30%	–	–	–	little or no toxicity	moderate toxicity	–	490 nM	34 nM
